Holding throughout (format): functional
Assay [1] has as its system Arabidopsis thaliana. Description: Herbicidal activity against Arabidopsis thaliana assessed as inhibition of seed germination at 200 ug/ml relative to control. An outline of the steps: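 Five sterilized Arabidopsis thaliana […] per well in 24-well sterile plates, each with 100 μL of test solution at 200 mg/L, grown in an illumination incubator. Distilled water served as blank and metazachlor as positive control. Inhibitory ratio (0–100%) was scored against distilled water.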

Assay [2] relates to Triticum aestivum. Description: Herbicidal activity against Triticum aestivum (wheat) assessed as inhibition of height growth at 200 ug/ml relative to control. As to conditions: read-out: GI. An outline of the steps: (§1)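 Seedlings were grown in an illumination incubator from ten Zea mays seeds or five Triticum aestivum seeds per plate, on filter paper wetted with 2 mL of test solution at 200 mg/L. Distilled water served as blank and metazachlor as positive control. Inhibitory ratio (0–100%) was scored against distilled water.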

For assay [3], the system named is Zea mays. In words: Herbicidal activity against Zea mays (maize) assessed as inhibition of root growth at 200 ug/ml relative to control. As to conditions: read-out: GI. An outline of the steps: as §1
The test system of assay [4] is Zea mays. In words: Herbicidal activity against Zea mays (maize) assessed as inhibition of height growth at 200 ug/ml relative to control. As to conditions: read-out: GI. An outline of the steps: as §1
Assay [5] has as its system Triticum aestivum. Description: Herbicidal activity against Triticum aestivum (wheat) assessed as inhibition of root growth at 200 ug/ml relative to control. As to conditions: read-out: GI. An outline of the steps: as §1

Usually inhibition stands for the percentage by which the read-out fell short of the control.

With `Cc1ccccc1C(=O)Oc1ccc(CC2NC(=S)NC2=O)cc1` (stereo not given), the inhibition at 200 µg/mL in assay [1] was determined as 60%. Besides, the inhibition of growth at 200 µg/mL in assay [2] is 5.8%; in assay [3] it was 33.5%; in assay [4], 53.2%; in assay [5], 20.7%.
The like results for `COc1ccc(C(=O)Oc2ccc(CC3NC(=S)NC3=O)cc2)cc1OC` (stereo not given) were, in that order, 50%, 26.1%, 64.2%, 57.9% and 43.1%.
In the same order, the values of `O=C(Cc1ccccc1)Oc1ccc(CC2NC(=S)NC2=O)cc1` (stereo not given) are 20%, 34.9%, 58.1%, 53.9% and 42.1%.
The like results for `O=C(COc1ccc(Cl)cc1Cl)Oc1ccc(CC2NC(=S)NC2=O)cc1` (stereo not given) were, in that order, 50%, 97.8%, 74.9%, 65.5% and 99.6%.
With `COc1ccccc1C(=O)Oc1ccc(CC2NC(=S)NC2=O)cc1` (stereo not given), the inhibition at 200 µg/mL in assay [1] stood at 50%. Further, the inhibition of growth at 200 µg/mL is 81.3% in assay [2], -29% in assay [3], -26.2% in assay [4] and 79.1% in assay [5].
Take `O=C(COc1ccc(Cl)cc1)Oc1ccc(CC2NC(=S)NC2=O)cc1` (stereo not given): the inhibition at 200 µg/mL in assay [1] was found to be 40%. Also, the inhibition of growth at 200 µg/mL in assay [2] amounted to 95.2%; in assay [3], 59.4%; in assay [4], 16.4%; in assay [5], 99.6%.
The like results for `COc1cc(C(=O)Oc2ccc(CC3NC(=S)NC3=O)cc2)cc(OC)c1OC` (stereo not given) were, in that order, 10%, 42.3%, 19.9%, 22.1% and 59.7%.
As for `O=C(Oc1ccc(CC2NC(=S)NC2=O)cc1)c1ccc(-c2ccccc2)cc1` (stereo not given), the inhibition at 200 µg/mL in assay [1] came out at 5%. In addition, the inhibition of growth at 200 µg/mL in assay [2] is 20.9%; in assay [3], 48.7%; in assay [4], 42.4%; in assay [5], 3.2%.
In the same order, the values of `CC(C)(C)c1ccc(C(=O)Oc2ccc(CC3NC(=S)NC3=O)cc2)cc1` (stereo not given) are 10%, 55.5%, 22.5%, 30.9% and 25.9%.
In the same order, the values of `O=C(Oc1ccc(CC2NC(=S)NC2=O)cc1)c1cc([N+](=O)[O-])cc([N+](=O)[O-])c1` (stereo not given) are 5%, 86.2%, 71%, 27.8% and 18.8%.
Consider `O=C(Oc1ccc(CC2NC(=S)NC2=O)cc1)c1cccs1` (stereo not given), for which, in assay [1], the inhibition at 200 µg/mL worked out at 20%. Besides, the inhibition of growth at 200 µg/mL in assay [2] was -1.2%; in assay [3], -24.7%; in assay [4], 11.6%; in assay [5], 15.5%.
In the same order, the values of `O=C(/C=C/c1ccccc1)Oc1ccc(CC2NC(=S)NC2=O)cc1` (stereo not given) are 10%, 33.8%, 77.9%, 52.7% and 2.5%.
The like results for `O=C(Cc1cc(C(F)(F)F)cc(C(F)(F)F)c1)Oc1ccc(CC2NC(=S)NC2=O)cc1` (stereo not given) were, in that order, 5%, 65.5%, 71.5%, 45.5% and 32.7%.
In the same order, the values of `O=C(Cc1ccc(F)cc1)Oc1ccc(CC2NC(=S)NC2=O)cc1` (stereo not given) are 20%, 50.2%, 77.3%, 70.1% and 86.6%.
Turning to `O=C(Oc1ccc(CC2NC(=S)NC2=O)cc1)c1ccco1` (stereo not given), the inhibition at 200 µg/mL in assay [1] was found to be 40%. Further, the inhibition of growth at 200 µg/mL in assay [2] came out at 27.5%; in assay [3], 60.7%; in assay [4] it was 72.8%; in assay [5], 30.3%.
The like results for `O=C(Oc1ccc(CC2NC(=S)NC2=O)cc1)c1ccccc1` (stereo not given) were, in that order, 10%, -11.1%, 44.5%, 26.6% and 16.2%.
In the case of `O=C(Oc1ccc(CC2NC(=S)NC2=O)cc1)c1cccc([N+](=O)[O-])c1` (stereo not given), in assay [1], the inhibition at 200 µg/mL came to 20%. Moreover, the inhibition of growth at 200 µg/mL in assay [2] was 20.6%; in assay [3], -16.3%; in assay [4], 3.9%; in assay [5], 16.3%.
Consider `O=C(Oc1ccc(CC2NC(=S)NC2=O)cc1)c1ccccc1F` (stereo not given), for which, in assay [1], the inhibition at 200 µg/mL came to 30%. Further, the inhibition of growth at 200 µg/mL in assay [2] was 48.4%; in assay [3], -30.2%; in assay [4], -19.4%; in assay [5], 57.9%.
Consider `COc1ccc(C(=O)Oc2ccc(CC3NC(=S)NC3=O)cc2)c(OC)c1` (stereo not given), for which, in assay [1], the inhibition at 200 µg/mL came to 20%. Further, the inhibition of growth at 200 µg/mL was -2.9% in assay [2], -11.6% in assay [3], 19.6% in assay [4] and 10.7% in assay [5].
As for `COc1cccc(C(=O)Oc2ccc(CC3NC(=S)NC3=O)cc2)c1OC` (stereo not given), the inhibition at 200 µg/mL in assay [1] is 20%. In addition, the inhibition of growth at 200 µg/mL was -10.9% in assay [2], 11.2% in assay [3], 6.7% in assay [4] and 20.9% in assay [5].
In the same order, the values of `O=C(Oc1ccc(CC2NC(=S)NC2=O)cc1)c1ccccc1Cl` (stereo not given) are 30%, 24.7%, 5.9%, 53.4% and 53.4%.
In the same order, the values of `O=C(Oc1ccc(CC2NC(=S)NC2=O)cc1)c1ccccc1[N+](=O)[O-]` (stereo not given) are 40%, 3.7%, 7.6%, 63.6% and 10.6%.
As to `O=C(Oc1ccc(CC2NC(=S)NC2=O)cc1)c1cccc(Cl)c1` (stereo not given), in assay [1], the inhibition at 200 µg/mL came out at 70%. Besides, the inhibition of growth at 200 µg/mL in assay [2] was 8.8%; in assay [3] it was 22.1%; in assay [4] it was 41.7%; in assay [5] it was 47.5%.
Consider `O=C(Oc1ccc(CC2NC(=S)NC2=O)cc1)c1ccc(Br)cc1` (stereo not given), for which the inhibition at 200 µg/mL in assay [1] was 60%. Besides, the inhibition of growth at 200 µg/mL in assay [2] was 5.2%; in assay [3], 22%; in assay [4], 14.7%; in assay [5], -48%.
The like results for `O=C(Oc1ccc(CC2NC(=S)NC2=O)cc1)c1ccc(Cl)cc1` (stereo not given) were, in that order, 40%, -12.9%, 8.6%, 23.5% and -13.6%.
Take `O=C(Oc1ccc(CC2NC(=S)NC2=O)cc1)c1ccc(Cl)c(Cl)c1` (stereo not given): the inhibition at 200 µg/mL in assay [1] came out at 40%. Besides, the inhibition of growth at 200 µg/mL in assay [2] was -15.8%; in assay [3] it was 24.1%; in assay [4], 36.7%; in assay [5], 7%.
Turning to `O=C(Oc1ccc(CC2NC(=S)NC2=O)cc1)c1ccc(Cl)c([N+](=O)[O-])c1` (stereo not given), the inhibition at 200 µg/mL in assay [1] was determined as 50%. In addition, the inhibition of growth at 200 µg/mL in assay [2] is -3.7%; in assay [3] it was 44.2%; in assay [4], 54.4%; in assay [5], 2.6%.
Consider `Cc1cccc(C(=O)Oc2ccc(CC3NC(=S)NC3=O)cc2)c1` (stereo not given), for which, in assay [1], the inhibition at 200 µg/mL was 50%. The inhibition of growth at 200 µg/mL was -14.8% in assay [2], 61.3% in assay [3], 62.8% in assay [4] and 12.7% in assay [5].
The like results for `COc1ccc(C(=O)Oc2ccc(CC3NC(=S)NC3=O)cc2)cc1` (stereo not given) were, in that order, 30%, 25.1%, 17.8%, 33.5% and 32.2%.
In the same order, the values of `Cc1ccc(C(=O)Oc2ccc(CC3NC(=S)NC3=O)cc2)cc1` (stereo not given) are 60%, 1.27%, 38.7%, 27.9% and 16.8%.

Values taken from ChEMBL document CHEMBL3046718, “Synthesis and herbicidal activity of 5-(4-hydroxybenzyl)-2-thioxoimidazolidin-4-one esters” (2011).
